# ChEMBL document CHEMBL4689842, “EUbOPEN Chemogenomics Library wave 1” (2021)
# System: Fibroblast
# Assay: Multiplex assay against human fibroblast
# Type: toxicity, cell-based
# How it was run: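 Compound was added to live cells that had been stained at seeding with Hoechst33342, BioTracker Green Microtubule Cytoskeleton Dye, MitoTracker Red and Annexin V Alexa Fluor 680, and imaging followed on a CQ1 microscope at 37°C and 5% CO2. CellPathfinder machine-learning gating divided cells into Hoechst high-intensity objects or normal cells, normal cells into healthy, pyknosed or fragmented nuclei, and pyknosed cells into mitotic or apoptotic. Tubulin, mitochondrial-mass and membrane-permeability phenotypes are per cents of healthy-nucleus cells.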
# [1] = 12 h, 1 µM, compound concentration 1 uM, replicate 1
# [2] = 12 h, 1 µM, compound concentration 1 uM, replicate 2
# [3] = 12 h, 10 µM, compound concentration 10 uM, replicate 1
# [4] = 12 h, 10 µM, compound concentration 10 uM, replicate 2
# [5] = 24 h, 1 µM, compound concentration 1 uM, replicate 1
# [6] = 24 h, 1 µM, compound concentration 1 uM, replicate 2
# [7] = 24 h, 10 µM, compound concentration 10 uM, replicate 1
# [8] = 24 h, 10 µM, compound concentration 10 uM, replicate 2
# [9] = 48 h, 1 µM, compound concentration 1 uM, replicate 1
# [10] = 48 h, 1 µM, compound concentration 1 uM, replicate 2
# [11] = 48 h, 10 µM, compound concentration 10 uM, replicate 1
# [12] = 48 h, 10 µM, compound concentration 10 uM, replicate 2
compound,measurement,setting,value
CCCc1cc(C)[nH]c(=O)c1CNC(=O)c1cc(-c2ccc(N3CCN(C(C)C)CC3)nc2)cc2c1cnn2C(C)C,Population Apoptotic (%),[1],73%
same,Population Fragmented Nuclei (%),[1],26%
same,Population Healthy Nuclei (%),[1],41%
same,Population Hoechst High Intensity Objects (%),[1],22%
same,Population Membrane Permeable-Phenotype (%),[1],4%
same,Population Mitochondria Different-Phenotype (%),[1],32%
same,Population Mitotic Cells (%),[1],26%
same,Population Normal (%),[1],77%
same,Population Pyknosed Nuclei (%),[1],31%
same,Population Tubulin-Different-Phenotype (%),[1],52%
same,Total Cell Count,[1],77
same,Population Apoptotic (%),[2],20%
same,Population Fragmented Nuclei (%),[2],19%
same,Population Healthy Nuclei (%),[2],70%
same,Population Hoechst High Intensity Objects (%),[2],10%
same,Population Membrane Permeable-Phenotype (%),[2],8%
same,Population Mitochondria Different-Phenotype (%),[2],91%
same,Population Mitotic Cells (%),[2],80%
same,Population Normal (%),[2],89%
same,Population Pyknosed Nuclei (%),[2],9%
same,Population Tubulin-Different-Phenotype (%),[2],94%
same,Total Cell Count,[2],56
same,Population Apoptotic (%),[3],48%
same,Population Fragmented Nuclei (%),[3],24%
same,Population Healthy Nuclei (%),[3],32%
same,Population Hoechst High Intensity Objects (%),[3],29%
same,Population Membrane Permeable-Phenotype (%),[3],6%
same,Population Mitochondria Different-Phenotype (%),[3],21%
same,Population Mitotic Cells (%),[3],51%
same,Population Normal (%),[3],70%
same,Population Pyknosed Nuclei (%),[3],42%
same,Population Tubulin-Different-Phenotype (%),[3],69%
same,Total Cell Count,[3],143
same,Population Apoptotic (%),[4],85%
same,Population Fragmented Nuclei (%),[4],13%
same,Population Healthy Nuclei (%),[4],47%
same,Population Hoechst High Intensity Objects (%),[4],5%
same,Population Membrane Permeable-Phenotype (%),[4],79%
same,Population Mitochondria Different-Phenotype (%),[4],100%
same,Population Mitotic Cells (%),[4],14%
same,Population Normal (%),[4],94%
same,Population Pyknosed Nuclei (%),[4],38%
same,Population Tubulin-Different-Phenotype (%),[4],100%
same,Total Cell Count,[4],57
same,Population Apoptotic (%),[5],31%
same,Population Fragmented Nuclei (%),[5],30%
same,Population Healthy Nuclei (%),[5],47%
same,Population Hoechst High Intensity Objects (%),[5],16%
same,Population Membrane Permeable-Phenotype (%),[5],11%
same,Population Mitochondria Different-Phenotype (%),[5],20%
same,Population Mitotic Cells (%),[5],68%
same,Population Normal (%),[5],83%
same,Population Pyknosed Nuclei (%),[5],22%
same,Population Tubulin-Different-Phenotype (%),[5],85%
same,Total Cell Count,[5],86
same,Population Apoptotic (%),[6],33%
same,Population Fragmented Nuclei (%),[6],20%
same,Population Healthy Nuclei (%),[6],51%
same,Population Hoechst High Intensity Objects (%),[6],10%
same,Population Membrane Permeable-Phenotype (%),[6],10%
same,Population Mitochondria Different-Phenotype (%),[6],78%
same,Population Mitotic Cells (%),[6],66%
same,Population Normal (%),[6],90%
same,Population Pyknosed Nuclei (%),[6],27%
same,Population Tubulin-Different-Phenotype (%),[6],82%
same,Total Cell Count,[6],53
same,Population Apoptotic (%),[7],46%
same,Population Fragmented Nuclei (%),[7],21%
same,Population Healthy Nuclei (%),[7],43%
same,Population Hoechst High Intensity Objects (%),[7],25%
same,Population Membrane Permeable-Phenotype (%),[7],4%
same,Population Mitochondria Different-Phenotype (%),[7],37%
same,Population Mitotic Cells (%),[7],53%
same,Population Normal (%),[7],74%
same,Population Pyknosed Nuclei (%),[7],35%
same,Population Tubulin-Different-Phenotype (%),[7],59%
same,Total Cell Count,[7],199
same,Population Apoptotic (%),[8],91%
same,Population Fragmented Nuclei (%),[8],8%
same,Population Healthy Nuclei (%),[8],48%
same,Population Hoechst High Intensity Objects (%),[8],9%
same,Population Membrane Permeable-Phenotype (%),[8],85%
same,Population Mitochondria Different-Phenotype (%),[8],100%
same,Population Mitotic Cells (%),[8],8%
same,Population Normal (%),[8],90%
same,Population Pyknosed Nuclei (%),[8],42%
same,Population Tubulin-Different-Phenotype (%),[8],100%
same,Total Cell Count,[8],60
same,Population Apoptotic (%),[9],66%
same,Population Healthy Nuclei (%),[9],50%
same,Population Hoechst High Intensity Objects (%),[9],20%
same,Population Membrane Permeable-Phenotype (%),[9],7%
same,Population Mitochondria Different-Phenotype (%),[9],23%
same,Population Mitotic Cells (%),[9],33%
same,Population Normal (%),[9],79%
same,Population Pyknosed Nuclei (%),[9],15%
same,Population Tubulin-Different-Phenotype (%),[9],63%
same,Total Cell Count,[9],96
same,Population Apoptotic (%),[10],50%
same,Population Fragmented Nuclei (%),[10],34%
same,Population Healthy Nuclei (%),[10],63%
same,Population Hoechst High Intensity Objects (%),[10],10%
same,Population Membrane Permeable-Phenotype (%),[10],8%
same,Population Mitochondria Different-Phenotype (%),[10],10%
same,Population Mitotic Cells (%),[10],50%
same,Population Normal (%),[10],90%
same,Population Pyknosed Nuclei (%),[10],1%
same,Population Tubulin-Different-Phenotype (%),[10],73%
same,Total Cell Count,[10],120
same,Population Apoptotic (%),[11],77%
same,Population Fragmented Nuclei (%),[11],34%
same,Population Healthy Nuclei (%),[11],25%
same,Population Hoechst High Intensity Objects (%),[11],38%
same,Population Membrane Permeable-Phenotype (%),[11],5%
same,Population Mitochondria Different-Phenotype (%),[11],63%
same,Population Mitotic Cells (%),[11],22%
same,Population Normal (%),[11],61%
same,Population Pyknosed Nuclei (%),[11],40%
same,Population Tubulin-Different-Phenotype (%),[11],68%
same,Total Cell Count,[11],124
same,Population Apoptotic (%),[12],48%
same,Population Fragmented Nuclei (%),[12],22%
same,Population Healthy Nuclei (%),[12],41%
same,Population Hoechst High Intensity Objects (%),[12],54%
same,Population Membrane Permeable-Phenotype (%),[12],0%
same,Population Mitochondria Different-Phenotype (%),[12],42%
same,Population Mitotic Cells (%),[12],51%
same,Population Normal (%),[12],45%
same,Population Pyknosed Nuclei (%),[12],35%
same,Population Tubulin-Different-Phenotype (%),[12],63%
same,Total Cell Count,[12],202
